Columns and labels:
[1] = tested on: Candida albicans; test: Antifungal activity against Candida albicans ATCC 24433 after 48 hrs by CLSI broth microdilution method; assay type: functional; details: ATCC 24433, 48 h
Method in brief: (§1)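 Yeast CLSI broth microdilution (M27-A3). Compounds dissolved in DMSO at 100× the top test concentration, then diluted as serial two-fold dilutions in RPMI 1640 to final 0.125–64. Inoculum was 1.0–1.5 × 10^3 cells mL−1, incubated at 35 °C and read for growth at 48 h. MIC is the lowest concentration giving ≥50% growth inhibition versus growth control. Reported as the median of five replicates and as the geometric mean.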

[2] = tested on: Candida tropicalis; test: Antifungal activity against Candida tropicalis DSM 11953 after 48 hrs by CLSI broth microdilution method; assay type: functional; details: DSM 11953, 48 h; method in brief: as §1
[3] = tested on: Candida tropicalis; test: Antifungal activity against Candida tropicalis PMC 0910 after 48 hrs by CLSI broth microdilution method; assay type: functional; details: PMC 0910, 48 h; method in brief: as §1
[4] = tested on: Pichia kudriavzevii; test: Antifungal activity against Candida krusei DSM 6128 after 48 hrs by CLSI broth microdilution method; assay type: functional; details: DSM 6128, 48 h; method in brief: as §1
[5] = tested on: Cryptococcus neoformans; test: Antifungal activity against Cryptococcus neoformans PMC 2136 after 72 hrs by CLSI broth microdilution method; assay type: functional; details: PMC 2136, 72 h
Method in brief: (§2)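 Cryptococcus neoformans tested by CLSI broth microdilution in RPMI 1640, with serial two-fold dilutions from DMSO stocks at 100× the top concentration, final 0.125–64. Inoculum was 1.0–1.5 × 10^3 cells mL−1 at 35 °C, with growth read at 72 h. MIC is the lowest concentration with ≥50% growth inhibition versus control. Median of five replicates, plus geometric mean.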

[6] = tested on: Candida albicans; test: Antifungal activity against Candida albicans ATCC 10261 after 48 hrs by CLSI broth microdilution method; assay type: functional; details: ATCC 10261, 48 h; method in brief: as §1
[7] = tested on: Cryptococcus neoformans; test: Antifungal activity against Cryptococcus neoformans PMC 2123 after 72 hrs by CLSI broth microdilution method; assay type: functional; details: PMC 2123, 72 h; method in brief: as §2
[8] = tested on: Cryptococcus neoformans; test: Antifungal activity against Cryptococcus neoformans PMC 2103 after 72 hrs by CLSI broth microdilution method; assay type: functional; details: PMC 2103, 72 h; method in brief: as §2
[9] = tested on: Cryptococcus neoformans; test: Antifungal activity against Cryptococcus neoformans PMC 2111 after 72 hrs by CLSI broth microdilution method; assay type: functional; details: PMC 2111, 72 h; method in brief: as §2
[10] = tested on: Cryptococcus neoformans; test: Antifungal activity against Cryptococcus neoformans DSM 11959 after 72 hrs by CLSI broth microdilution method; assay type: functional; details: DSM 11959, 72 h; method in brief: as §2
[11] = tested on: Trichophyton mentagrophytes; test: Antifungal activity against Trichophyton mentagrophytes PMC 6552 after 72 hrs by CLSI broth microdilution method; assay type: functional; details: PMC 6552, 72 h
Method in brief: (§3)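 Dermatophytes tested by CLSI broth microdilution for filamentous fungi (M38-A2). Serial two-fold dilutions of DMSO-dissolved compound in RPMI 1640, final 0.125–64. Inoculum was 0.4–5 × 10^4 CFU mL−1, incubated at 35 °C and read at 72 h. MIC80 is the lowest concentration giving ≥80% growth inhibition versus growth control. Median of five replicates, plus geometric mean.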

[12] = tested on: Cryptococcus neoformans; test: Antifungal activity against Cryptococcus neoformans PMC 2102 after 72 hrs by CLSI broth microdilution method; assay type: functional; details: PMC 2102, 72 h; method in brief: as §2
[13] = tested on: Nannizzia gypsea; test: Antifungal activity against Microsporum gypseum DSM 3824 after 72 hrs by CLSI broth microdilution method; assay type: functional; details: DSM 3824, 72 h; method in brief: as §3
[14] = tested on: Candida albicans; test: Antifungal activity against Candida albicans ATCC 10231 after 48 hrs by CLSI broth microdilution method; assay type: functional; details: ATCC 10231, 48 h; method in brief: as §1
[15] = tested on: Trichophyton mentagrophytes; test: Antifungal activity against Trichophyton mentagrophytes PMC 6531 after 72 hrs by CLSI broth microdilution method; assay type: functional; details: PMC 6531, 72 h; method in brief: as §3
[16] = tested on: Nannizzia gypsea; test: Antifungal activity against Microsporum gypseum PMC 7303 after 72 hrs by CLSI broth microdilution method; assay type: functional; details: PMC 7303, 72 h; method in brief: as §3
[17] = Cytotoxicity against human A549 cells after 48 hrs by MTT assay; assay type: cell-based
Method in brief: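 A549 cells (ATCC CCL-185) seeded at 2 × 10^4/well in phenol-red-free RPMI 1640 with 10% FBS, L-glutamine, penicillin and streptomycin, at 37 °C and 5% CO2. Exposed 48 h to DMSO-dissolved compounds (final 16–256; at least five concentrations, triplicate). MTT added for 3–4 h, crystals solubilized, OD read at 570 nm. CC50 taken versus the DMSO control. Mean ± SD of two independent experiments.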

[18] = tested on: Candida albicans; test: Antifungal activity against Candida albicans PMC 1011 after 48 hrs by CLSI broth microdilution method; assay type: functional; details: PMC 1011, 48 h; method in brief: as §1
[19] = tested on: Cryptococcus neoformans; test: Antifungal activity against Cryptococcus neoformans PMC 2107 after 72 hrs by CLSI broth microdilution method; assay type: functional; details: PMC 2107, 72 h; method in brief: as §2
[20] = tested on: Trichophyton mentagrophytes; test: Antifungal activity against Trichophyton mentagrophytes PMC 6503 after 72 hrs by CLSI broth microdilution method; assay type: functional; details: PMC 6503, 72 h; method in brief: as §3
[21] = tested on: Candida albicans; test: Antifungal activity against Candida albicans ATCC 90028 after 48 hrs by CLSI broth microdilution method; assay type: functional; details: ATCC 90028, 48 h; method in brief: as §1
[22] = tested on: Candida albicans; test: Antifungal activity against Candida albicans ATCC 3153 after 48 hrs by CLSI broth microdilution method; assay type: functional; details: ATCC 3153, 48 h; method in brief: as §1
[23] = tested on: Candida parapsilosis; test: Antifungal activity against Candida parapsilosis DSM 11224 after 48 hrs by CLSI broth microdilution method; assay type: functional; details: Lodderomyces parapsilosis, DSM 11224, 48 h; method in brief: as §1
[24] = tested on: Candida albicans; test: Antifungal activity against Candida albicans ATCC 20891 after 48 hrs by CLSI broth microdilution method; assay type: functional; details: ATCC 20891, 48 h; method in brief: as §1
[25] = tested on: Trichophyton mentagrophytes; test: Antifungal activity against Trichophyton mentagrophytes DSM 4870 after 72 hrs by CLSI broth microdilution method; assay type: functional; details: DSM 4870, 72 h; method in brief: as §3
[26] = tested on: Candida albicans; test: Antifungal activity against Candida albicans ATCC 76615 after 48 hrs by CLSI broth microdilution method; assay type: functional; details: ATCC 76615, 48 h; method in brief: as §1
[27] = tested on: Cryptococcus neoformans; test: Antifungal activity against Cryptococcus neoformans PMC 2115 after 72 hrs by CLSI broth microdilution method; assay type: functional; details: PMC 2115, 72 h; method in brief: as §2
[28] = tested on: Trichophyton mentagrophytes; test: Antifungal activity against Trichophyton mentagrophytes PMC 6509 after 72 hrs by CLSI broth microdilution method; assay type: functional; details: PMC 6509, 72 h; method in brief: as §3
[29] = tested on: Nannizzia gypsea; test: Antifungal activity against Microsporum gypseum PMC 7331 after 72 hrs by CLSI broth microdilution method; assay type: functional; details: PMC 7331, 72 h; method in brief: as §3
[30] = tested on: Nakaseomyces glabratus; test: Antifungal activity against Candida glabrata PMC 0805 after 48 hrs by CLSI broth microdilution method; assay type: functional; details: PMC 0805, 48 h; method in brief: as §1
[31] = tested on: Trichophyton mentagrophytes; test: Antifungal activity against Trichophyton mentagrophytes PMC 6515 after 72 hrs by CLSI broth microdilution method; assay type: functional; details: PMC 6515, 72 h; method in brief: as §3
[32] = tested on: Nakaseomyces glabratus; test: Antifungal activity against Candida glabrata PMC 0807 after 48 hrs by CLSI broth microdilution method; assay type: functional; details: PMC 0807, 48 h; method in brief: as §1
[33] = tested on: Candida parapsilosis; test: Antifungal activity against Candida parapsilosis ATCC 22019 after 48 hrs by CLSI broth microdilution method; assay type: functional; details: Lodderomyces parapsilosis, ATCC 22019, 48 h; method in brief: as §1
[34] = tested on: Pichia kudriavzevii; test: Antifungal activity against Candida krusei PMC 0613 after 48 hrs by CLSI broth microdilution method; assay type: functional; details: PMC 0613, 48 h; method in brief: as §1
[35] = tested on: Candida albicans; test: Antifungal activity against Candida albicans PMC 1041R after 48 hrs by CLSI broth microdilution method; assay type: functional; method in brief: as §1
[36] = tested on: Candida albicans; test: Antifungal activity against Candida albicans PMC 1040R after 48 hrs by CLSI broth microdilution method; assay type: functional; method in brief: as §1
[37] = tested on: Nakaseomyces glabratus; test: Antifungal activity against Candida glabrata PMC 0853R after 48 hrs by CLSI broth microdilution method; assay type: functional; method in brief: as §1
[38] = tested on: Nakaseomyces glabratus; test: Antifungal activity against Candida glabrata PMC 0852R after 48 hrs by CLSI broth microdilution method; assay type: functional; method in brief: as §1
[39] = tested on: Nakaseomyces glabratus; test: Antifungal activity against Candida glabrata PMC 0851R after 48 hrs by CLSI broth microdilution method; assay type: functional; method in brief: as §1
[40] = tested on: Candida albicans; test: Antifungal activity against Candida albicans PMC 1042R after 48 hrs by CLSI broth microdilution method; assay type: functional; method in brief: as §1
[41] = tested on: Nakaseomyces glabratus; test: Antifungal activity against Candida glabrata PMC 0850R after 48 hrs by CLSI broth microdilution method; assay type: functional; method in brief: as §1

O=C(OC(Cn1ccnc1)c1ccc(F)cc1)N1CCN(c2ccc(Cl)cc2)CC1 (configuration not stated)
16 µg/mL: MIC80 [13] | MIC80 [16] | MIC80 [20] | MIC80 [25] | MIC80 [28]
8 µg/mL: MIC50 [4] | MIC80 [15] | MIC50 [22] | MIC50 [26] | MIC80 [31] | MIC50 [32]
0.25 µg/mL: MIC50 [23]
1 µg/mL: MIC50 [6] | MIC50 [19] | MIC50 [34]
4 µg/mL: MIC50 [1] | MIC50 [5] | MIC50 [7] | MIC50 [9] | MIC50 [10] | MIC50 [12] | MIC50 [27] | MIC80 [29]
78.4 µg/mL: CC50 at 48 h [17]
2 µg/mL: MIC50 [2] | MIC50 [3] | MIC50 [8] | MIC50 [14] | MIC50 [30] | MIC50 [33]
0.5 µg/mL: MIC50 [18] | MIC50 [21] | MIC50 [24]
32 µg/mL: MIC80 [11]

O=C(Nc1ccc(N2CCN(c3ccc(Cl)cc3)CC2)cc1)O[C@H](Cn1ccnc1)c1ccc(F)cc1
128 µg/mL: MIC80 [11] | MIC80 [13] | MIC80 [15] | MIC80 [20] | MIC80 [25] | MIC80 [28] | MIC80 [29] | MIC80 [31]
32 µg/mL: MIC50 [3] | MIC50 [14] | MIC50 [18] | MIC50 [21] | MIC50 [24] | MIC50 [26]
64 µg/mL: MIC50 [1] | MIC50 [6] | MIC80 [16] | MIC50 [22]
1 µg/mL: MIC50 [8] | MIC50 [9] | MIC50 [10] | MIC50 [19] | MIC50 [34]
2 µg/mL: MIC50 [4] | MIC50 [5] | MIC50 [7] | MIC50 [12] | MIC50 [23] | MIC50 [27] | MIC50 [30]
16 µg/mL: MIC50 [2]
4 µg/mL: MIC50 [32] | MIC50 [33]

OC(Cn1cncn1)(Cn1cncn1)c1ccc(F)cc1F [FLUCONAZOLE]
1 µg/mL: MIC50 [2] | MIC50 [9] | MIC50 [19] | MIC50 [23] | MIC50 [24] | MIC80 [28] | MIC50 [30]
0.25 µg/mL: MIC50 [18]
0.5 µg/mL: MIC50 [1] | MIC50 [21] | MIC50 [26]
32 µg/mL: MIC50 [35] | MIC50 [37] | MIC50 [41]
128 µg/mL: MIC50 [39]
512 µg/mL: MIC50 [36]
8 µg/mL: MIC80 [11] | MIC80 [31] | MIC50 [34]
2 µg/mL: MIC50 [5] | MIC50 [7] | MIC50 [8] | MIC50 [10] | MIC50 [14] | MIC80 [20] | MIC50 [33]
16 µg/mL: MIC50 [4] | MIC80 [13] | MIC50 [38] | MIC80 [16] | MIC50 [40] | MIC50 [22] | MIC80 [25] | MIC80 [29] | MIC50 [32]
4 µg/mL: MIC50 [3] | MIC50 [6] | MIC50 [12] | MIC80 [15] | MIC50 [27]

Source: ChEMBL document CHEMBL3286116, “Synthesis, biological evaluation and structure-activity correlation study of a series of imidazol-based compounds as Candida albicans inhibitors” (Eur J Med Chem, 2014)
